From PubChem
H69AR growth 86K: blocks growth of human H69AR lung tumor cells | H69AR lung tumor viability, ATP luminescence, 72 h; hits give low values | viability, % at 10 µM | hit rate 6% among 85,000 | AID 598;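 active means viability at or below 40%; inactive means viability above 40%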;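 further: multidrug resistant small cell line overexpressing MRP-1 efflux transporter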
HCT116 bCat-KO: beta-catenin-lacking colon tumor cell growth suppression; HCT116 beta-catenin knockout viability, CellTiter-Glo, 60 h; hits give low values; viability, % at 10 µM; hit rate 1.5% among 140,000; AID 818;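 active means viability at or under a set limit, the compound median less 4 SD, cut at about 6% in these data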
PTK2B oligo ant: Pyk2 (human) oligomerization antagonism; hit rate 0.83% among 99,000; z-score (the deposit names both 25 µM and 10 µM); Q293 cells, Pyk2 FERM NanoBiT luminescence; hits give low values; AID 1347419;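 active means Z-score of -3 or lower, scaled per plate to the spread of control and sample wells; inactive means z-score above -3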;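 further: negative z-score means lost luminescence so less FERM oligomerization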
HUVEC prolif 384: human endothelial cell proliferation inhibition | HUVEC proliferation, CellTiter-Glo luminescence, 72 h; hits give low values | viability, % at 10 µM (by protocol) | hit rate 1.1% among 86,000 | AID 648;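 active means viability at or below 30%; inactive means viability above 30%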
PTEN del growth: suppresses growth of cells with PTEN deletion | HCT116 PTEN-null viability, CellTiter-Glo, 60 h; hits give low values | hit rate 1.2% among 140,000 | viability, % at 10 µM | AID 827;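 active means viability at or below a set limit, 4 SD under the median of all tested compounds, cut at about 3.7% in these data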;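 further: PTEN knockout HCT116 line with beta catenin targeted HCT116 as companion control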
Lung fibro prol: blocks proliferation of human lung fibroblasts; viability, % at 10 µM; hit rate 1.1% among 85,000; LL 47 human lung fibroblast viability, ATP luminescence; hits give low values;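 active means viability at or below 50% in the single dose screen; inactive means viability above 50%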;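 further: compound exposure lasted 72 h before the ATP readout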
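Material: human LL 47 lung fibroblast cells; quantity: 1,150 cells/well; medium: IMEM plus 15% FBS; doses: 0.1% DMSO in all compound wells; timing: overnight attachment after seeding, then 72 h compound exposure at 37 °C; detection: CellTiter-Glo luminescence; measure: % viability of median cell-only signal; controls: cell-only wells, no compound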
Numbers stand for hits; – = inactive; · = no result given. Shown is part of a subset that was picked to be rich in hits.

SMILES	H69AR growth 86K	HCT116 bCat-KO	PTK2B oligo ant	HUVEC prolif 384	PTEN del growth	Lung fibro prol
CCOC(=O)N1CCN(C(=O)c2ccccc2-c2ccccc2)CC1	18.8	–	–	–	–	–
CC(=O)c1sc(Nc2nc3ccc(F)cc3s2)nc1C	21	–	–	–	–	–
CC1=C(C)CS(=O)N(S(=O)(=O)c2ccccc2)C1 (stereo unspecified)	1.8	–	–	–	–	39.5
CCOc1ccc(C2C=C(c3ccccc3)Nc3nnnn32)cc1 (stereo unspecified)	32.8	–	–	–	–	–
CCOC(=O)c1cc2sc(C)cc2n1CC(=O)NCCc1ccccc1	26.9	–	–	–	–	–
Cc1ccc(Cl)cc1N(Cc1ccc(C(=O)NCc2cccnc2)cc1)S(=O)(=O)c1ccccc1	·	–	–	·	–	·
CC1(C)CC(NC(=O)c2coc(=O)c(Br)c2)CC(C)(C)N1	0.7	–	–	–	–	34
COc1cccc(NC(=O)c2nnn(CCc3ccccc3)c2N)c1	32	–	·	–	–	–
O=C(O)CCC(=O)Nc1nnc(C(F)(F)F)s1	–	–	–	–	–	–
Cc1cc(C)c2c(CN3CCN(Cc4ccc5c(c4)OCO5)CC3)cc(=O)oc2c1C	33.2	–	–	–	–	–
CCOC(=O)C1=C(c2ccccc2)NC(=S)NC1c1cccc([N+](=O)[O-])c1 (stereo unspecified)	·	–	·	·	–	·
Cc1ccc(SCC(=O)OCn2nnc3ccccc3c2=O)cc1C	·	–	·	·	–	·
Cc1noc(C)c1CSc1nc2ccccc2c(=O)n1-c1ccc(Cl)cc1	14	–	–	–	–	–
Cc1cc(NC(=O)CSc2nc(C(C)C)nc3sc(C)c(C)c23)no1	–	–	–	–	–	–
O=S(=O)(c1ccccc1)n1ccc2cccnc21	·	–	–	·	–	·
CCCCC1CCC(/C(N)=N/O)CC1 (stereo unspecified)	26.7	–	–	–	–	·
CCOC(=O)/C(=C\c1ccc(Cl)cc1)c1nc2sc(C)c(C)c2c(=O)[nH]1	·	–	·	·	–	·
CN(C)S(=O)(=O)c1ccc(C(=O)Nc2nnc(SCc3cccc(F)c3)s2)cc1	·	–	·	·	–	·
CN1CCN(c2nc(NCCOC34CC5CC(CC(C5)C3)C4)nc(OCC(F)(F)F)n2)CC1	1.9	–	–	9.5	–	–
Cc1ccc(C)c(C(=O)COc2ccccc2[N+](=O)[O-])c1	·	1.9	·	·	1.6	·
COc1ccc(C2(CNC(=O)CCC(=O)O)CCCC2)cc1OC	–	–	–	–	–	–
CCCn1c(C)cc(=O)c2cc(NC(=O)c3cnccn3)ccc21	7.2	–	–	–	–	–
CC1Cc2cc(-c3csc(NC(=O)Cc4cccs4)n3)ccc2N1S(C)(=O)=O (stereo unspecified)	–	5.6	-3.1	–	–	–
CCCCCC1CCC(C(=O)O)CC1 (stereo unspecified)	–	–	–	–	–	–
CCOc1ccc(C2C=C(c3ccc(C)cc3)Nc3nnnn32)cc1 (stereo unspecified)	2.2	–	–	21.9	–	–
SMILES	H69AR growth 86K	HCT116 bCat-KO	PTK2B oligo ant	HUVEC prolif 384	PTEN del growth	Lung fibro prol
Cc1cccc(S(=O)(=O)c2c(N)n(/N=C/c3cccnc3)c3nc4ccccc4nc23)c1	33.1	–	–	–	–	–
CCCSc1nnc(NC(=O)Nc2ccc(F)cc2)s1	11	–	–	–	–	47
CCCOc1ccc(C(=O)NNC(=S)NC(=O)CC)cc1	·	5.5	–	·	–	·
O=C(CNC(=O)c1cccc(OC(F)F)c1)OCc1cc(=O)n2cc(Br)ccc2n1	·	–	·	·	–	·
Cc1c(C#N)c2ccccc2n1CC(=O)N1CCCC1	–	–	–	–	–	–
Oc1c(Cl)cc(Cl)cc1C(C#Cc1ccccc1)N1CCOCC1 (stereo unspecified)	·	–	–	·	–	·
CN1C(=O)C(O)(CC(=O)c2ccccn2)c2cc(Br)ccc21 (stereo unspecified)	29.3	–	–	–	–	–
C=CCn1c(N)cc(=O)nc1SC(C)C(=O)Nc1cccc2ccccc12 (stereo unspecified)	–	–	–	–	–	–
Fc1ccc(Sc2nc(-c3ccccc3)nnc2C(F)(F)F)cc1	·	4.1	–	·	2.1	·
CCOC(=O)C(=CNc1ccc2c(c1)nnn2-c1ccc(Cl)cc1)C(=O)OCC	·	–	·	·	–	·
CCOc1ccc(C(=O)NC(=S)Nc2ccc(NC(=O)c3ccco3)cc2)cc1[N+](=O)[O-]	·	–	·	·	–	·
